This is an account of results in ChEMBL document CHEMBL1122179, “1-(alkylamino)isochromans: hypotensives with peripheral and central activities” (J Med Chem, 1982).

The target in test [1] is T1, Adrenergic receptor alpha-2 (Rattus norvegicus, UniProt P22086+P19328+P22909).
T1 sequence (P22086 whole entry): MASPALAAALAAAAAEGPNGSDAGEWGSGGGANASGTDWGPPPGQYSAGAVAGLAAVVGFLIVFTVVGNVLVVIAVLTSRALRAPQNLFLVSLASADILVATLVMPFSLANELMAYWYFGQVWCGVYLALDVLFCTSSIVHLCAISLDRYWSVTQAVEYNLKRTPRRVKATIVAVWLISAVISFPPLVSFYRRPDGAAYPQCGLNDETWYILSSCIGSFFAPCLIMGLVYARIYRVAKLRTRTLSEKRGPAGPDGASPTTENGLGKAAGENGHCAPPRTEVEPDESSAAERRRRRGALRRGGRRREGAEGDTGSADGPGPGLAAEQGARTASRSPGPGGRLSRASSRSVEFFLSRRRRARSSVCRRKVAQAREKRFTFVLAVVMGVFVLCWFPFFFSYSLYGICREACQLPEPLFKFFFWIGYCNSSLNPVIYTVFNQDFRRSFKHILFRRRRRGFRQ
T1 sequence (P19328 whole entry): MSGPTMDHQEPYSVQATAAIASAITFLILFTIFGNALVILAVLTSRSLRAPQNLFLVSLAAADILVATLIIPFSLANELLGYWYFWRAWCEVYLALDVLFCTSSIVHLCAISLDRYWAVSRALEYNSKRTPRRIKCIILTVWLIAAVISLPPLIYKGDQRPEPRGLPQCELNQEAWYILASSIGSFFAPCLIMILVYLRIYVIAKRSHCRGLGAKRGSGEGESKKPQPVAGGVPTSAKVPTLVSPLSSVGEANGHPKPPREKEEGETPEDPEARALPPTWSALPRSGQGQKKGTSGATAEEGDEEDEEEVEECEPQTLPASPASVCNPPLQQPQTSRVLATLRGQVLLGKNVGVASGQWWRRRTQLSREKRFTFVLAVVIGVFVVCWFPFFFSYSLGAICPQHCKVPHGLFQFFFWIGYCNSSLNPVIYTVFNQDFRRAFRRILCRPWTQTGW
T1 sequence (P22909 whole entry): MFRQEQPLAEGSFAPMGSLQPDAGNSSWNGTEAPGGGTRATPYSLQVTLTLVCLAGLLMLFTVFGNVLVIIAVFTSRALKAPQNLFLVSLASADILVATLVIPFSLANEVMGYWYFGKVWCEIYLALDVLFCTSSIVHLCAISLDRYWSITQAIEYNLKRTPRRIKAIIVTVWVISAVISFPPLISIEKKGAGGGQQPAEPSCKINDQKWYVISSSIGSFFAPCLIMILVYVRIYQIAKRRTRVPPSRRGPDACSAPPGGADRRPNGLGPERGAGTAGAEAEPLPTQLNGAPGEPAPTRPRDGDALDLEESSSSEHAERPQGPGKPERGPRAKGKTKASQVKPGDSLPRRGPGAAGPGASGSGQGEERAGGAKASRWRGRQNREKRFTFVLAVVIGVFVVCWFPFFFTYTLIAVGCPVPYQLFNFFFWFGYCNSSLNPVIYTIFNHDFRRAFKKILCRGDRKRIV
Kind of test: Compound was tested for the inhibition of [3H]clonidine binding Alpha-2 adrenergic receptor of crude rat brain membrane.

Test [2] relates to Rattus norvegicus. Briefly: Heart rate of compound was measured in anesthetized rats at 60 min. It is filed as functional. The essentials: (§1)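 Female Sprague-Dawley rats (200–300 g), anesthetized iv with α-chloralose (40 mg/kg), urethane (40 mg/kg) and pentobarbital (15 mg/kg). Carotid artery catheter for blood pressure and heart rate, jugular vein for drugs. Test agent given at 1.0 mg/kg iv in 0.1 M citric acid (1 mg/mL). Pressor responses to iv norepinephrine 0.1 μg/kg, phenylephrine 2.5 μg/kg and angiotensin I 0.1 μg/kg were taken before and 15, 30, 45 and 60 min after dosing. Mean ± SEM.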

Test [3] has as its system Rattus norvegicus. Briefly: Mean arterial pressure of compound was measured in anesthetized rats at 0 min. Type of test: functional, Artery. Summed up:
as §1

In test [4] the test system is Rattus norvegicus. Kind of test: Mean arterial pressure of compound was measured in anesthetized rats at 60 min. It is filed as functional, Artery. Summed up: as §1
The subject of test [5] is Rattus norvegicus. Kind of test: Delta BP refers to oral hypotensive activity of compound which is evaluated at 4 hr and 24 hr in restrained, normotensive conscious rats at a dose of 5 mg/kg; -9/-3. Type of test: functional. The essentials:
(§2)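 Female Sprague-Dawley rats, normotensive, restrained in a towel. Blood pressure was read directly via chronic indwelling aortic cannulas exteriorized at the nape, before and 4 and 24 h after an oral dose suspended in carboxymethylcellulose (10 mL/kg). Values from two animals were averaged at each time; a mean change of at least 5 mmHg was taken as significant (p < 0.05).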

In test [6] the test system is Rattus norvegicus. Briefly: Delta BP refers to oral hypotensive activity of compound which is evaluated at 4 hr and 24 hr in restrained, normotensive conscious rats at a dose of 15 mg/kg; -20/-18. Type of test: functional. The essentials: as §2
Test [7] relates to Rattus norvegicus. Kind of test: Pressor effects of intravenous norepinephrine (0.1 ug/kg) was measured in anesthetized rats at 0 min. It is filed as functional. The essentials: as §1
In test [8] the test system is Rattus norvegicus. Briefly: Pressor effects of intravenous norepinephrine (0.1 ug/kg) was measured in anesthetized rats at 60 min. Type of test: functional. Summed up: as §1
Test [9] deals with Rattus norvegicus. Kind of test: Pressor effects of intravenous phenylephrine (2.5 ug/kg) was measured in anesthetized rats at 60 min. Type of test: functional. The essentials:
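Female Sprague–Dawley rats (200–300 g) anesthetized iv with α-chloralose 40 mg/kg, urethane 40 mg/kg and pentobarbital 15 mg/kg. Carotid artery catheterized for blood pressure, jugular vein for drugs. Pressor response to iv phenylephrine 2.5 µg/kg measured before and 15, 30, 45, 60 min after 1.0 mg/kg iv test drug dissolved in 0.1 M citric acid (1 mg/mL). Mean ± SEM.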

Test [10] relates to Rattus norvegicus. Briefly: Pressor effects of intravenous phenylephrine (2.5 ug/kg) was measured in anesthetized rats at 0 min. Type of test: functional. The essentials: as §1

As a reminder, the Ki is the dissociation constant of the complex between target and ligand, obtained from inhibition or displacement. A lower Ki goes with higher affinity. Consider `COc1cc2c(cc1OC)C(CCN1CCN(c3ccc(F)cc3)CC1)OCC2` (stereo not given), for which, in [1], the inhibition constant (Ki) is reported as 62 nM. Moreover, in [2], the HR is 426 beats min-1. The MAP is on record as 105 mmHg in [3] and 87 mmHg in test [4]. The Delta blood pressure is given as -9 mmHg in test [5] and -20 mmHg in [6]. For the same compound, the Pressor response worked out at 19 mmHg in [7], 7 mmHg in test [8], 16 mmHg in [9] and 48 mmHg in test [10].
